Data from ChEMBL document CHEMBL4414651, “Discovery and Optimization of Salicylic Acid-Derived Sulfonamide Inhibitors of the WD Repeat-Containing Protein 5-MYC Protein-Protein Interaction” (J Med Chem, 2019).
Calls of active or inactive are those of the source. The calls are words filed in the database; no cut-off is given here.

Tests used:
[1] = target: T1, WD repeat-containing protein 5 (Homo sapiens, UniProt P61964)
[2] = Apparent permeability from apical to basolateral side in MDCK cells; type: ADME, cell-based, Canis lupus familiaris; conditions: dog
[3] = Protein binding in plasma (unknown origin) assessed as unbound fraction; type: ADME, cell-free
[4] = Solubility of the compound; type: physicochemical
In short: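 Kinetic solubility, measured by an outside contract lab using a standard commercial assay format.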

[5] = species: Homo sapiens; assay: Inhibition of human MLL1/WDR5/RBBP5/ASH2L/DPY30 complex assessed as reduction in histone methyl-transferase activity using H3-peptide as substrate
[6] = target: T1, WD repeat-containing protein 5; assay: Binding affinity to N-terminal FLAG-tagged human full-length WDR5 […] assessed as change in melting temperature at 10 uM by differential scanning fluorimetry
In short: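 Thermal shift (differential scanning fluorimetry) on WDR5, with compounds at 10 μM. Samples were run in triplicate, and ΔTm is the average melting-temperature shift read by fluorescence.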

[7] = target: T1, WD repeat-containing protein 5; assay: Binding affinity to N-terminal FLAG-tagged human full-length WDR5 expressed in HEK293T cells harboring human C-terminal HA-tagged c-MYC assessed as disruption of WDR5-RBBP5 protein-protein interaction at 50 uM by SDS-PAGE based immunoblot assay; type: cell-based
In short: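 HEK293 cells expressing FLAG-WDR5 and c-MYC-HA were kept in DMEM with 10% FBS, hygromycin B 50 μg/mL and puromycin 100 ng/mL. Lysates in Tris pH 8.0/NaCl/EDTA/1% Triton buffer were treated with compound at 50 μM or 6.25–50 μM. α-FLAG magnetic M2 beads, 2 h at 4 °C, then SDS-PAGE and α-RBBP5 immunoblot. Quantified against vehicle; at least two independent repeats.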

[8] = target: T1, WD repeat-containing protein 5; assay: Binding affinity to N-terminal FLAG-tagged human full-length WDR5 expressed in HEK293T cells harboring human C-terminal HA-tagged c-MYC assessed as disruption of WDR5-c-MYC protein-protein interaction at 50 uM by SDS-PAGE based immunoblot assay; type: cell-based
[9] = target: T1, WD repeat-containing protein 5; assay: Binding affinity to WDR5 (unknown origin) assessed as inhibition of WDR5-MLL1 protein-protein interaction by TR-FRET assay

Question: With `N#CC1(c2cc(NS(=O)(=O)c3cc(Br)ccc3O)c(O)c(C(=O)O)c2)CCCCC1` as the compound, how does the Kd [1] read?
Answer: Its Kd is 195 nM.

Question: Which Kd [1] does the source give for `O=S(=O)(Nc1cc(Cl)ccc1O)c1cc(Br)ccc1O` here?
Answer: The Kd was 1250 nM.

Question: And the Papp [2]?
Answer: The Papp was 36.4 ×10⁻⁶ cm/s.

Question: And the Fu [3]?
Answer: Its Fu is under 0.0026%.

Question: And the solubility [4]?
Answer: The solubility was over 100 µM.

Question: Which Kd [1] does the source give for `O=S(=O)(Nc1cc(C2(C(F)(F)F)CC2)ccc1O)c1cc(Br)ccc1O` here?
Answer: The Kd was 547 nM.

Question: Which results are given for `CS(=O)(=O)c1cc(Cl)cc(NS(=O)(=O)c2cc(Br)cc(Cl)c2O)c1`?
Answer: Kd [1]: 220 nM; Papp [2]: 3.89 ×10⁻⁶ cm/s; Fu [3]: 0.0007%; solubility [4]: > 100 µM

Question: Which Kd [1] does the source give for `O=C(O)c1cc(NS(=O)(=O)c2cc(Br)ccc2O)cc(S(F)(F)(F)(F)F)c1` here?
Answer: The Kd was 64 nM.

Question: What does the source list for `CS(=O)(=O)c1cc(Cl)cc(NS(=O)(=O)c2cc(Br)ccc2O)c1O`?
Answer: Kd [1]: 1070 nM; inhibition [5]: Active

Question: For `CS(=O)(=O)c1cc(S(F)(F)(F)(F)F)cc(NS(=O)(=O)c2cc(Br)ccc2O)c1O`, which Kd [1] is on record?
Answer: Its Kd is 167 nM.

Question: For `O=C(O)c1c(O)c(NS(=O)(=O)c2cc(Br)ccc2O)cc(C2CC2)c1F`, which Kd [1] is on record?
Answer: The Kd was 122 nM.

Question: What about the Papp [2] of the same compound?
Answer: The Papp was 0.61 ×10⁻⁶ cm/s.

Question: What about the Fu [3] of the same compound?
Answer: The Fu was under 0.0008%.

Question: And the inhibition [5]?
Answer: The inhibition was “Active”.

Question: And the solubility [4]?
Answer: The solubility was over 100 µM.

Question: With `CCOc1ccc(S(=O)(=O)Nc2ccccc2C(=O)O)c(C)c1C` as the compound, how does the Kd [1] read?
Answer: Its Kd is over 125000 nM.

Question: For `CNC(=O)c1cc(NS(=O)(=O)c2cc(Br)ccc2O)cc(C2(C#N)CCC2)c1`, which Kd [1] is on record?
Answer: The Kd was 1080 nM.

Question: With `O=S(=O)(Nc1cc(Cl)ccc1O)c1cccc(Br)c1` as the compound, how does the Kd [1] read?
Answer: Its Kd is 36100 nM.

Question: With `O=C(O)c1cc(NS(=O)(=O)c2cc(Br)ccc2O)cc(OC(F)(F)F)c1` as the compound, how does the Kd [1] read?
Answer: The Kd was 194 nM.

Question: For `CNC(=O)c1cc(S(F)(F)(F)(F)F)cc(NS(=O)(=O)c2cc(Br)ccc2O)c1O`, which Kd [1] is on record?
Answer: The Kd was 204 nM.

Question: With `COc1ccc(Br)cc1S(=O)(=O)Nc1cc(-c2ccccc2)ccc1O` as the compound, how does the Kd [1] read?
Answer: The Kd was 37000 nM.

Question: Which ΔTm [6] does the source give for `N#CC1(c2cc(NS(=O)(=O)c3ccc(Br)cc3O)c(O)c(C(=O)O)c2)CCC1` here?
Answer: The ΔTm was 0.42 °C.

Question: Which results are given for `O=C(O)c1c(O)c(NS(=O)(=O)c2cc(Br)cc(Cl)c2O)cc(C2CC2)c1F`?
Answer: Activity [7]: Active; Kd [1]: 50 nM; Activity [8]: Active; inhibition [5]: Active

Question: With `O=S(=O)(Nc1cc(C2CC2)ccc1O)c1cc(Br)ccc1O` as the compound, how does the Kd [1] read?
Answer: Its Kd is 818 nM.

Question: Which results are given for `N#CC1(c2cc(NS(=O)(=O)c3cc(Br)cc(Cl)c3O)c(O)c(C(=O)O)c2)CCCCC1`?
Answer: ΔTm [6]: 6.38 °C; Activity [7]: Active; Kd [1]: 38 nM; Activity [8]: Active

Question: With `COc1ccc(Br)cc1S(=O)(=O)Nc1cc(Cl)ccc1O` as the compound, how does the inhibition [5] read?
Answer: The inhibition was “Active”.

Question: Which results are given for `CNC(=O)c1cc(C2(C#N)CCCCC2)cc(NS(=O)(=O)c2cc(Br)cc(Cl)c2O)c1O`?
Answer: Activity [7]: Active; Kd [1]: 362 nM; Activity [8]: Active

Question: Which Kd [1] does the source give for `N#CC1(c2ccc(O)c(NS(=O)(=O)c3cc(Br)ccc3O)c2)CCCCC1` here?
Answer: Its Kd is 229 nM.

Question: Which Kd [1] does the source give for `COc1ccc(Br)cc1S(=O)(=O)Nc1cc(C(C)(C)C)ccc1O` here?
Answer: Its Kd is 3780 nM.

Question: With `CCOc1cc(S(=O)(=O)Nc2ccccc2C(=O)O)ccc1F` as the compound, how does the Kd [1] read?
Answer: The Kd was 71000 nM.

Question: For `CNC(=O)c1c(O)c(NS(=O)(=O)c2cc(Br)cc(Cl)c2O)cc(C2CC2)c1F`, which Activity [7] is on record?
Answer: The Activity was “Active”.

Question: And the Kd [1]?
Answer: The Kd was 238 nM.

Question: And the Activity [8]?
Answer: The Activity was “Active”.

Question: And the inhibition [5]?
Answer: The inhibition was “Active”.

Question: With `CNC(=O)c1cc(C2(C#N)CCC2)cc(NS(=O)(=O)c2cc(Br)cc3cccnc23)c1O` as the compound, how does the Kd [1] read?
Answer: Its Kd is 825 nM.

Question: And the Activity [8]?
Answer: The Activity was “Active”.

Question: With `O=C(O)c1cc(S(F)(F)(F)(F)F)cc(NS(=O)(=O)c2cc(Br)ccc2O)c1O` as the compound, how does the Kd [1] read?
Answer: The Kd was 47 nM.

Question: And the inhibition [9]?
Answer: Its inhibition is “inactive”.

Question: For `COc1ccc(Br)cc1S(=O)(=O)Nc1cc(Cl)cc(S(C)(=O)=O)c1O`, which Kd [1] is on record?
Answer: The Kd was 304 nM.

Question: And the Activity [8]?
Answer: The Activity was “Active”.

Question: With `CNC(=O)c1cc(Cl)cc(NS(=O)(=O)c2cc(Br)cc(Cl)c2O)c1O` as the compound, how does the Kd [1] read?
Answer: Its Kd is 298 nM.

Question: Which Kd [1] does the source give for `CS(=O)(=O)c1cc(NS(=O)(=O)c2cc(Br)cc(Cl)c2O)cc(S(F)(F)(F)(F)F)c1` here?
Answer: Its Kd is 93 nM.

Question: And the Activity [8]?
Answer: Its Activity is “Active”.

Question: With `CS(=O)(=O)c1cc(C2(C#N)CCC2)cc(NS(=O)(=O)c2cc(Br)cc(Cl)c2O)c1O` as the compound, how does the Kd [1] read?
Answer: The Kd was 110 nM.

Question: Which Kd [1] does the source give for `COc1ccc(Br)cc1S(=O)(=O)Nc1ccc(Cl)cc1O` here?
Answer: Its Kd is 27700 nM.

Question: What does the source list for `O=S(=O)(Nc1cc(S(F)(F)(F)(F)F)ccc1O)c1cc(Br)ccc1O`?
Answer: Kd [1]: 110 nM; Papp [2]: 14.7 ×10⁻⁶ cm/s; inhibition [5]: Active; solubility [4]: > 100 µM

Question: Which results are given for `O=C(O)c1cc(Cl)cc(NS(=O)(=O)c2cc(Br)cc(Cl)c2O)c1O`?
Answer: ΔTm [6]: 4.05 °C; Kd [1]: 163 nM

Question: Which Activity [7] does the source give for `CNC(=O)c1cc(C2(C#N)CCC2)cc(NS(=O)(=O)c2cc(Br)ccc2O)c1O` here?
Answer: Its Activity is “Active”.

Question: What about the Kd [1] of the same compound?
Answer: The Kd was 566 nM.

Question: And the Papp [2]?
Answer: The Papp was 45.2 ×10⁻⁶ cm/s.

Question: And the Fu [3]?
Answer: The Fu was under 0.0006%.

Question: What about the Activity [8] of the same compound?
Answer: Its Activity is “Active”.

Question: What about the inhibition [5] of the same compound?
Answer: The inhibition was “Active”.

Question: And the solubility [4]?
Answer: The solubility was over 100 µM.

Question: For `CNC(=O)c1cc(C2(C#N)CCCCC2)cc(NS(=O)(=O)c2cc(Br)ccc2O)c1O`, which Kd [1] is on record?
Answer: Its Kd is 779 nM.

Question: And the inhibition [9]?
Answer: The inhibition was “inactive”.
